From PubChem BioAssay
The list is not random: actives were taken first. Their share in the collection is about 5.4%.
Ecoli WT expand – growth inhibitors of E. coli BW25113 wild type; growth inhibition, % at 100 µM; actives 0.15% (n = 98,000); OD600 absorbance;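 active = growth inhibition above about 50% at one test dose, limit read from the data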;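 note: growth measured after 20 h incubation at 37 °C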
tolC growth inh – blocks growth of E. coli BW25113 tolC mutant | OD615 | growth inhibition, % at 10 µM (by protocol) | actives 2.2% (n = 65,000) | AID 573;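 active = growth inhibition at or above a cutoff equal to the mean over every tested compound plus 3 SD, cut at about 60% in these data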;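 note: growth measured after 20 h incubation at 37 °C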
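Assay system: tolC-deleted E. coli BW25113. Medium: kanamycin-containing LB broth (50 µg/mL). Dosing: 10 µM final, single dose. Timing: bacterial growth with compound for 20 h at 37 °C. Detection: A615 absorbance measurement. Read-out basis: growth inhibition in percent.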
PostGolgi yeast – growth inhibition of a yeast mutant, post-Golgi transport screen. post-Golgi transport phenotypic cell assay. inhibition, % at 10 µM. actives 0.9% (n = 98,000). AID 739;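 note: yeast cells grown in 1536-well plates; yeast grown about 18 h at 30C before absorbance read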
HePTP inhibitor – inhibitors of human HePTP phosphatase; P35236; recombinant HePTP phosphatase activity, OD absorbance; inhibition, % at 20 µM; actives 0.64% (n = 110,000); in the data active = inhibition above about 50%;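 note: plate controls were vehicle for no effect and reference inhibitor for full effect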
Target sequence (P35236 whole entry, looked up): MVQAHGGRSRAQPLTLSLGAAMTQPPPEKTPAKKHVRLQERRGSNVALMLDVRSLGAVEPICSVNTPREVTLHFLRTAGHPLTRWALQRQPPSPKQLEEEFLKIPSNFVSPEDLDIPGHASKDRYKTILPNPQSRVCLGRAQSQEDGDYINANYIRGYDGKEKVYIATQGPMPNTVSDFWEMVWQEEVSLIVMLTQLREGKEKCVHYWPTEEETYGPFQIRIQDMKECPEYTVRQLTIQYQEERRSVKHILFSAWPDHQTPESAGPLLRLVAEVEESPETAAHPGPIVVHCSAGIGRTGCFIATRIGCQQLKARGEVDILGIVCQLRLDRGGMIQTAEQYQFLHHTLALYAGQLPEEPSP
PostGolgi ctrl – inhibits growth of the yeast control strain. actives 5% (n = 98,000). efflux-deficient yeast background strain, growth absorbance A615, 16 h. inhibition, % at 10 µM
PLAP act – human PLAP activation | P05187 | purified PLAP enzyme, luminescent substrate read-out; hits give high values | activation fold at 20 µM | actives 1.2% (n = 96,000); in the data active = activation fold above about 2
Numbers without * were called inactive; · = no result given. Cut-off read from the data, not from the text of the source, unless noted: active = inhibition above about 30%; inactive = the rest.

SMILES	Ecoli WT expand	tolC growth inh	PostGolgi yeast	HePTP inhibitor	PostGolgi ctrl	PLAP act
Cc1cnnn1-c1ccc(C(=O)CCl)cc1	98*	·	9	·	6	1.2
CC(NS(=O)(=O)c1ccc(F)cc1)C1C2CC3CC(C2)CC1C3 (stereo not given)	·	·	·	7	·	·
Cc1cccc(N2CC(c3nc4ccccc4n3C)CC2=O)c1C (stereo not given)	·	100*	·	1	·	·
CCCn1c(SCC(=O)N2CCCc3ccccc32)nnc1-c1ccco1	-3	11	-7	8	36*	0.9
O=C1CC(c2ccco2)CC2=C1C1c3ccccc3C(=O)N1c1ccccc1N2 (stereo not given)	-1	89*	3	-4	22	1.1
O=C(c1ccc(Br)cc1)N1CCN(S(=O)(=O)c2ccccc2)CC1	0	4	-3	-9	35*	1.5
Cc1cc(C)c(C)c(OCC(=O)NCc2nc(-c3ccccc3)no2)c1	-9	21	1	5	41*	0.8
Cn1nc(-c2ccccc2)c(C(=O)Nc2ccc(Cl)cc2)c1Cl	-3	·	10	·	39*	0.9
O=C(O)c1ccc(-c2ccc(C=C3C(=O)c4ccccc4C3=O)o2)cc1Cl	·	·	·	52*	·	·
CC(C)OCCCNC(=O)c1cc2c(=O)n(C)c3ccccc3c2n1C	3	-2	3	5	32*	1.6
O=C(OCn1ncc(Cl)c(Cl)c1=O)c1cccc(C(F)(F)F)c1	19	·	106*	·	42*	0.9
O=C(Nc1nccs1)Oc1ccccc1	7	-19	-5	6	37*	0.9
O=c1[nH]c(=O)n(CCOc2ccc(Cl)cc2)cc1Br	5	-14	4	1	13	1.1
Cc1cc(Br)cc2c(C(=O)Nc3c(C)n(C)n(-c4ccccc4)c3=O)cc(-c3cccs3)nc12	-9	·	2	·	39*	1.4
Cc1ccc(C)c(N2CCN(C(=O)c3ccccc3Br)CC2)c1	-8	69*	1	2	29	·
O=C(CSc1nc(-c2ccco2)cc(C(F)(F)F)n1)N1CCSCC1	·	16	·	·	·	·
CC1=C(C(=O)OC2CCCCC2)C(c2ccco2)C2=C(CC(C)(C)CC2=O)N1 (stereo not given)	-3	42	19	9	41*	1
Nc1c(C(=O)NCc2ccc(F)cc2)c2nc3ccccc3nc2n1CCCN1CCOCC1	10	·	101*	·	73*	2*
COc1ccc(-c2noc(-c3cccc([N+](=O)[O-])c3C)n2)cc1	·	·	·	-5	·	·
Cc1nn2c(N3CCN(C(=O)c4ccco4)CC3)cc(C(C)(C)C)nc2c1-c1ccccc1	1	11	10	-8	91*	1.1
CC(=O)C1=C(O)C(=O)N(CCN2CCNCC2)C1c1ccc(Br)cc1 (stereo not given)	·	·	·	3	·	·
O=[N+]([O-])c1ccc(-c2noc(CCc3ccccc3)n2)cc1	·	·	·	1	·	·
COc1ccccc1N1CCN(C(CNS(=O)(=O)c2cc(F)ccc2F)c2cccnc2)CC1 (stereo not given)	·	3	·	9	·	·
Brc1ccc(-c2cc(-c3ccccc3)nc(N/N=C/c3cccnc3)n2)cc1	·	·	·	6	·	·
CCOC(=O)c1c(C)n(C)c2ccc(OC(=O)C#Cc3ccccc3)cc12	·	·	·	2	·	·
SMILES	Ecoli WT expand	tolC growth inh	PostGolgi yeast	HePTP inhibitor	PostGolgi ctrl	PLAP act
CN(C)c1ccc(/C=C/C(=O)c2ccc(I)cc2)cc1	·	·	·	-4	·	·
CCOC(=O)c1c(NC(=O)CN(CC)CC)sc2c1CCN(C(=O)OCC)C2	1	18	-3	-1	21	1.7
c1cnc2c(OCc3nc4ccccc4[nH]3)cccc2c1	2	37	1	14	-7	2.1*
O=C(/C=C/c1ccccc1F)c1c(-c2ccccc2)c2cc(Cl)ccc2[nH]c1=O	·	·	·	4	·	·
CSc1nsc(SCC(=O)Nc2cccc(C(C)=O)c2)n1	0	-14	20	-7	1	0.9
NC(=O)c1ccc(NC(=O)Nc2cccc(Cl)c2)cc1	·	·	·	9	·	·
CCOC(=O)c1[nH]c2ccc(F)cc2c1NC(=O)C1=COCCO1	1	0	-3	8	8	1
Cc1ccc(C(=O)Nc2ccc(S(=O)(=O)N3CCc4ccccc4C3)cc2)o1	-5	51	1	7	48*	1.4
CCN(CCNC(=O)C1CCN(Cc2nc(-c3ccc(Cl)cc3)oc2C)CC1)c1ccccc1	12	7	3	8	23	1.9
Brc1ccc(-c2nc3ccccc3s2)s1	-9	-14	13	2	6	1.1
COC(C)(C)[C@]12CC(O)(c3ccccc3)ON1[C@H]1CCCCC1N2O (stereo not given in full)	7	-27	1	4	32*	1
COCCNCCOc1c(Cl)cccc1Cl	·	·	·	1	·	·
CCC(C)(C(=O)NC1CCCCC1)N(Cc1cccs1)C(=O)Cc1cccs1 (stereo not given)	-4	·	1	·	24	1
CCN(CC)S(=O)(=O)c1ccc(NC(=O)c2ccccc2N(C)S(C)(=O)=O)cc1	-7	·	4	·	5	2.1*
Cc1ccc2[nH]c(=O)c(CN(CC3CCCO3)S(=O)(=O)c3cccc4nsnc34)cc2c1 (stereo not given)	8	5	14	8	-6	1.5
O=C(COc1ccc(Cl)cc1Cl)NCCCn1ccnc1	8	-24	0	1	22	1.4
O=C(Nc1ccccc1N1CCOCC1)c1ccccc1NS(=O)(=O)c1ccc(F)cc1	-1	·	2	·	34*	1.2
O=S(=O)(NCc1csc(-c2cccnc2)n1)c1ccc(Cl)s1	6	·	4	·	13	0.9
CC1CCc2cc(F)ccc2N1C(=O)c1cc2nc(-c3ccco3)cc(C(F)(F)F)n2n1 (stereo not given)	-3	63*	2	4	20	1.4
COc1cc(/C=C/C(=O)c2ccc(C)cc2)cc(OC)c1OC	·	·	·	-24	·	·
COc1ccc(-c2cc(C(=O)N3CCN(Cc4ccccc4)CC3)no2)cc1OC	-13	28	-2	6	17	1.7
O=C(O)CCCCCN1C(=O)C(=O)/C(=C(/O)c2ccc([N+](=O)[O-])cc2)C1c1ccc2c(c1)OCO2 (stereo not given)	·	·	·	104*	·	·
Cc1ccc(Nc2nc(N)nc(CSc3nc4ccccc4s3)n2)cc1	-1	·	2	·	51*	1.4
CCOc1ccc(C(=O)Nc2ccc3oc(-c4ccncc4)nc3c2)cc1Cl	·	·	·	98*	·	·
Clc1ccc(-n2ncc3c(NCc4ccco4)ncnc32)cc1	-11	2	-1	7	9	·
S=c1nc(COc2ccc(Cl)cc2Cl)[nH][nH]1	·	·	·	-2	·	·
CCOc1ccc(N(CC(=O)Nc2cccc(OC)c2)S(=O)(=O)c2c(C)noc2C)cc1	-21	70*	0	-1	9	1.8
